# According to ChEMBL document CHEMBL2040753, “Development of potent and selective inhibitors of aldo-keto reductase 1C3 (type 5 17β-hydroxysteroid dehydrogenase) based on N-phenyl-aminobenzoates and their structure-activity relationships” (J Med Chem, 2012):
# pIC50: −log10 of the molar value.
# Tests used:
# [1] = biological target: T1, Aldo-keto reductase family 1 member C3 (Homo sapiens, UniProt P42330); assay: Inhibition of recombinant AKR1C3 assessed as NADP+ dependent oxidation of S-tetralol by fluorescence assay
# T1 sequence (P42330 whole entry): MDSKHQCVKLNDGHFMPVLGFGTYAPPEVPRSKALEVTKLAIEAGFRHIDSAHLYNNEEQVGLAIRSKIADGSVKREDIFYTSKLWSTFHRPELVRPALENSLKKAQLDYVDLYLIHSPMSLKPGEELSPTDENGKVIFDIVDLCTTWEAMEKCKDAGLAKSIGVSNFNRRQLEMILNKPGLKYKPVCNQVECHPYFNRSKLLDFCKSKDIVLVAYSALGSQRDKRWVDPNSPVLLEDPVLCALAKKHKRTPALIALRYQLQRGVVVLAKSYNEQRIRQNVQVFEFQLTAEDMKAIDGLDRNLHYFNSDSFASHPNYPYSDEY
# [2] = biological target: T2, Aldo-keto reductase family 1 member C2 (Homo sapiens, UniProt P52895); assay: Inhibition of recombinant AKR1C2 assessed as NADP+ dependent oxidation of S-tetralol by fluorescence assay
# T2 sequence (P52895 whole entry): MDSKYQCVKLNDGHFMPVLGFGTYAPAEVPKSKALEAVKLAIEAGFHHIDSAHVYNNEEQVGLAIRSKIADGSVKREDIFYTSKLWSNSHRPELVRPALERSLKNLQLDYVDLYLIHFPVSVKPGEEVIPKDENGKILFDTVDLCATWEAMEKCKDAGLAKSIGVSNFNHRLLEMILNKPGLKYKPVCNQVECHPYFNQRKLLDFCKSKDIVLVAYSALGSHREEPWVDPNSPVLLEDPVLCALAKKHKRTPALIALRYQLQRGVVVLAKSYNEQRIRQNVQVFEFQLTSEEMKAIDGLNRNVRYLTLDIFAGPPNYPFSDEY
# Method in brief: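 Homogeneous recombinant enzyme; continuous oxidation of S-tetralol (at each isoform's KM) with 200 μM NADP+ in 100 mM phosphate pH 7.0, 4% DMSO, 37 °C. Initial velocities compared with solvent control; quadruplicate points over a range of inhibitor concentrations; IC50 from curve fit.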
Structure (SMILES),pIC50 [1],pIC50 [2]
CC(=O)c1cccc(Nc2ccccc2C(=O)O)c1,6.85,5.81
COc1ccc(Nc2ccc(C(=O)O)cc2)c([N+](=O)[O-])c1,5.69,4.23
O=C(O)c1ccc(Nc2ccc(Br)cc2)cc1,5.93,< 4.52
COc1ccc(C(=O)O)c(Nc2cccc(C(F)(F)F)c2)c1,7.22,6.66
CC(=O)c1ccc(Nc2cccc([N+](=O)[O-])c2)c(C(=O)O)c1,6.01,5.50
O=C(O)c1ccc(Nc2cccc(C(=O)O)c2)cc1,5.79,4.70
COc1cccc(Nc2cccc(C(=O)O)c2)c1,5.92,4.82
COc1ccc(C(=O)O)c(Nc2cccc([N+](=O)[O-])c2)c1,7.10,6.72
O=C(O)c1cccc(Nc2cc(C(=O)O)cc(C(=O)O)c2)c1,< 4.52,< 4.00
CC(=O)c1ccc(Nc2cc(C(=O)O)cc(C(=O)O)c2)c(C(=O)O)c1,6.21,4.50
O=C(O)c1cccc(Nc2ccccc2C(F)(F)F)c1,6.25,4.82
COc1ccccc1Nc1ccc(C(C)=O)cc1C(=O)O,5.51,5.05
COc1cccc(Nc2ccc(C(C)=O)cc2C(=O)O)c1,5.65,5.45
CC(=O)c1ccc(Nc2ccc(C(C)=O)cc2C(=O)O)cc1,6.33,4.73
Cc1cccc(C)c1Nc1cccc(C(=O)O)c1,5.54,4.99
COc1ccc(C(=O)O)c(Nc2cccc(C(=O)O)c2)c1,5.84,5.08
COc1ccc(C(=O)O)c(Nc2cc(C)cc(C)c2)c1,5.76,5.49
COc1ccc(Nc2ccc(C(C)=O)cc2C(=O)O)cc1,6.21,6.04
O=C(O)c1cccc(Nc2cccc(Cl)c2)c1,6.34,5.14
O=C(O)c1cccc(Nc2cccc(C(=O)O)c2)c1,5.45,< 4.00
Cc1ccc(Nc2ccc(C(=O)O)cc2)cc1,5.72,4.32
O=C(O)c1cccc(Nc2ccc([N+](=O)[O-])cc2OC(F)(F)F)c1,7.40,5.75

Structure (SMILES),pIC50 [1],pIC50 [2]
COc1ccc(C(=O)O)c(Nc2cccc(Cl)c2)c1,6.80,6.55
COc1ccc(C(=O)O)c(Nc2cccc(C)c2)c1,6.19,6.06
CC(C)(C)c1ccc(Nc2ccccc2C(=O)O)cc1,7.40,5.97
O=C(O)c1ccc(Nc2cccc([N+](=O)[O-])c2)cc1,5.38,< 4.00
O=C(O)c1cccc(Nc2cc(C(F)(F)F)cc(C(F)(F)F)c2)c1,6.60,4.72
COc1ccccc1Nc1ccc(C(=O)O)cc1,5.47,4.53
CC(=O)c1ccc(Nc2cc(C)cc(C)c2)c(C(=O)O)c1,5.74,4.97
CC(=O)c1cccc(Nc2ccc(C(C)=O)cc2C(=O)O)c1,6.19,5.73
CC(=O)c1ccc(Nc2cccc(Cl)c2)c(C(=O)O)c1,5.94,5.59
CC(=O)c1ccc(Nc2ccccc2C(F)(F)F)c(C(=O)O)c1,5.87,5.68
O=C(O)c1ccc(Nc2ccc(C(=O)O)cc2)cc1,5.63,5.20
CC(=O)c1ccc(Nc2ccccc2)c(C(=O)O)c1,5.60,5.42
CC(=O)c1ccccc1Nc1cccc(C(=O)O)c1,6.02,4.49
COc1ccc(C(=O)O)c(Nc2ccccc2OC)c1,5.76,5.62
COc1ccccc1Nc1ccccc1C(=O)O,5.65,5.89
COc1ccc(Nc2ccccc2C(=O)O)cc1,7.05,6.15
CC(=O)c1ccc(Nc2ccc([N+](=O)[O-])cc2)c(C(=O)O)c1,5.93,5.88
COc1cc(Nc2ccc(C(C)=O)cc2C(=O)O)cc(OC)c1,6.05,4.57
COc1ccc(C(=O)O)c(Nc2ccc(C(C)=O)cc2)c1,6.30,6.57
Cc1cc(C)cc(Nc2cccc(C(=O)O)c2)c1,5.97,4.35
Cc1cc(C)cc(Nc2ccccc2C(=O)O)c1,5.96,5.63
COc1ccc(C(=O)O)c(Nc2ccc([N+](=O)[O-])cc2)c1,6.30,6.72
